According to ChEMBL document CHEMBL1153058, “Cycloaspeptides F and G, Cyclic Pentapeptides from a Cordyceps-colonizing isolate of Isaria farinosa” (2009):
Where a SMILES comes first, the peptide text is derived from it. [ ]: non-standard residue; d: D form. The star is where a group is joined. βGlc = OC[C@H]1O[C@@H](*)[C@H](O)[C@@H](O)[C@@H]1O; NMeY = CN[C@@H](Cc1ccc(O)cc1)C(=O)O; NMeF = CN[C@@H](Cc1ccccc1)C(=O)O; 2Abz = Nc1ccccc1C(=O)O

Experiments:
[1] = system: HeLa; experiment: Cytotoxicity against human HeLa cells after 48 hrs by MTT assay; assay type: functional
Summary of the method: (§1)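 MTT assay: 10^4 cells per well, attached overnight. Cells exposed for 4 h at 37 °C, 5% CO2, to compound serially diluted in medium from a 10 mg/mL DMSO stock, vehicle 0.2% DMSO. Medium then replaced with fresh DMEM and growth continued 48 h. MTT 0.5 mg/mL added for 3 h in the dark, formazan dissolved in DMSO, absorbance read at 540 nm. GI50 derived.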

[2] = system: MCF7; experiment: Cytotoxicity against human MCF7 cells after 48 hrs by MTT assay; assay type: functional; conditions: MCF7, 48 h; summary of the method: as §1

| Structure (SMILES) | GI50 [1] [µM] | GI50 [2] [µM] |
| --- | --- | --- |
| CC(C)C[C@@H]1NC(=O)[C@H](Cc2ccccc2)N(C)C(=O)[C@H](C)NC(=O)c2ccccc2NC(=O)[C@H](Cc2ccc(O[C@@H]3O[C@H](CO)[C@@H](O)[C@H](O)[C@H]3O)cc2)N(C)C1=O [Cycloaspeptide F] (cyclo([2Abz]A[NMeF]L[NMeY](βGlc))) | 49.8 | 18.7 |
| CC(C)C[C@@H]1NC(=O)[C@H](Cc2ccccc2)NC(=O)[C@H](C)NC(=O)c2ccccc2NC(=O)[C@H](Cc2ccc(O)cc2)N(C)C1=O [cycloaspeptide C] (cyclo([2Abz]AFL[NMeY])) | > 63.4 | 31.9 |
| CC(C)C[C@@H]1NC(=O)[C@H](Cc2ccccc2)N(C)C(=O)[C@H](C)NC(=O)c2ccccc2NC(=O)[C@H](Cc2ccc(O)cc2)N(C)C1=O [CYCLOASPEPTIDE A] (cyclo([2Abz]A[NMeF]L[NMeY])) | 31.2 | 23.4 |
| O=c1[nH]cc(F)c(=O)[nH]1 [FLUOROURACIL] | 10 | 15 |
| CS[C@]1(CO)C(=O)N(C)[C@](Cc2ccccc2)(SC)C(=O)N1C [BISDETHIODI(METHYLTHIO)HYALODENDRIN] | > 113 | 113 |
| CC(C)C[C@@H]1NC(=O)[C@H](Cc2ccc(O)cc2)N(C)C(=O)[C@H](C)NC(=O)c2ccccc2NC(=O)[C@H](Cc2ccc(O)cc2)N(C)C1=O [Cycloaspeptide G] (cyclo([2Abz]A[NMeY]L[NMeY])) | 30.4 | 15.2 |
